Apaf1 activ: activators of human Apaf-1 apoptosome; Apaf-1 apoptosome caspase-3 activation, DEVD-Rh110 fluorescence; active compounds read low; activity change, negative = activation, % at 20 µM; 330,000 tested, 0.31% active;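 active = activity change at or below -40% at 20 µM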
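Material: biochemical Apaf-1 apoptosome reconstitution; Medium: 20 mM HEPES buffer, pH 7.5, containing CHAPS and BSA; Reagent: dATP, cytochrome c, and (Z-DEVD)2-Rh110 caspase-3 substrate; Times: 30 min preincubation, 50 min reaction, room temperature; Signal: Rh110 fluorescence, excitation 480 nm, emission 540 nm; Measure: Caspase-3 activity via Apaf-1.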
Rh110 interf act: interferes with Rh110 fluorescence, flagging false Apaf-1 activators. AID 504616. Rh110 fluorescence interference, quenched caspase reaction, Ex480/Em540. fluorescence interference (activity change), % at 20 µM, hits read low. 980 tested, under 10 active. shares compounds with Apaf1 activ;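 active = mean activity change at or below -40% when tested at 20 µM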
Apaf-1 act conf2: Apaf-1 (human) activation, single-dose confirmed | AID 504617 | 980 tested, 5% active | shares compounds with Apaf1 activ | reconstituted apoptosome caspase-3 activity, DEVD-Rh110 fluorescence; active compounds read low | activity change, negative = activation, % at 20 µM;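 active = mean activity change at or below -40%, meaning activation of 40% or more, at 20 µM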
* marks the source's active call; other numbers are inactive results. Only a sample is shown.

How did COc1ccc(OC)c(NC(=S)N2CCN(C/C=C/c3ccccc3)CC2)c1 do in these assays?
Apaf1 activ: -300*; Rh110 interf act: 9; Apaf-1 act conf2: 13

How did CCN(CCCNC(=O)CCn1c(=O)[nH]c2ccccc2c1=O)c1ccccc1 do in these assays?
Apaf1 activ: -505*; Rh110 interf act: -1; Apaf-1 act conf2: 13

Results for CC(C)COC(=O)c1nnsc1NC(=O)Nc1ccccc1 ?
Apaf1 activ: -63*; Rh110 interf act: 0; Apaf-1 act conf2: 14

Results for COc1cccc(N2CCN(CC(=O)Nc3ccccc3C(=O)NCCc3ccccc3)CC2)c1 ?
Apaf1 activ: 50

Results for COc1ccc(C(=O)COC(=O)CCCN=C2NS(=O)(=O)c3ccccc32)c(OC)c1 ?
Apaf1 activ: 51

Results for CN1CCN(c2ccc(NC(=O)COc3ccccc3)cc2Cl)CC1 ?
Apaf1 activ: 49

Results for C#CCOCCOCCOCCNc1nc(N2CCN(C(=O)CCCCCCCCCCNC(=O)Cn3cc(C[C@@H](C)O)nn3)CC2)nc(N2CCN(C(=O)CCCCCCCCCCNC(=O)[C@H](CCCCN)n3cc(C[C@@H](C)CC)nn3)CC2)n1 ?
Apaf1 activ: 71

How did O=C(NNc1cc(N2CCOCC2)nc(N2CCOCC2)n1)c1ccc(Cl)cc1Cl do in these assays?
Apaf1 activ: 47

Results for S=C(Nc1ccc2nsnc2c1)N1CCCCCC1 ?
Apaf1 activ: 93

How did NC(=O)OCC(COC(N)=O)c1ccccc1 do in these assays?
Apaf1 activ: -6

How did CCC(CN(C)C)Oc1cc(NCc2ccccc2)c2ncn(C(C)C)c2c1 (stereo not drawn) do in these assays?
Apaf1 activ: 98

Results for CCOC(=O)c1cc(C(=O)c2cccs2)n2ccc(C(C)=O)cc12 ?
Apaf1 activ: 42

What do the screens show for `CCN(CC)CCNC(=O)c1ccc(NC(=O)c2cn(-c3ccc(F)cc3)nc2-c2cccc(OC)c2)cc1`?
Apaf1 activ: 45

Results for CC1=NN(c2ccc(C)cc2C)C(=O)C1C(c1ccccc1O)C1C(=O)N(c2ccc(C)cc2C)N=C1C (stereo not drawn) ?
Apaf1 activ: 97

How did CSc1ccc(CN(C)C(=O)c2cccc(S(=O)(=O)NCc3ccccc3)c2)cc1 do in these assays?
Apaf1 activ: 67

What do the screens show for `CNC[C@H](Cc1ccccc1)NC[C@@H](Cc1cccc2ccccc12)NCCc1ccc(C)cc1`?
Apaf1 activ: 48

Results for O=C(CNc1cccc2ccccc12)N/N=C/c1ccccn1 ?
Apaf1 activ: 48

Results for Cc1ccccc1NC(=S)N/N=C/c1ccc(O)cc1O ?
Apaf1 activ: -43*; Rh110 interf act: 8; Apaf-1 act conf2: -35

How did CCOC(=O)c1ccc(NC2=CC(=O)C(=O)c3ccccc32)cc1 do in these assays?
Apaf1 activ: 72

Results for Cc1cc2cc(CNS(=O)(=O)c3ccccc3)ccc2n1C ?
Apaf1 activ: 61

How did O=C(Cn1ncn2c(cc3ccccc32)c1=O)NCCc1cccs1 do in these assays?
Apaf1 activ: -392*; Rh110 interf act: 6; Apaf-1 act conf2: 7

How did CCOc1ccc(NC(=O)CN(C)S(=O)(=O)c2ccc(-c3ccc(=O)[nH]n3)s2)cc1 do in these assays?
Apaf1 activ: -86*; Rh110 interf act: 12; Apaf-1 act conf2: 17

What do the screens show for `CC(=O)Nc1ccc(S(=O)(=O)NC2=C(N3CCN(C)CC3)C(=O)c3ccccc3C2=O)cc1`?
Apaf1 activ: 60

Results for CCc1ccccc1NC(=O)COC(=O)c1cccs1 ?
Apaf1 activ: -104*; Rh110 interf act: 12; Apaf-1 act conf2: 9

What do the screens show for `Cc1noc(C)c1COC(=O)C1COc2ccccc2O1` (stereo not drawn)?
Apaf1 activ: -73*; Rh110 interf act: -6; Apaf-1 act conf2: 12

Results for O=C(Cn1c(-c2ccccn2)nc2ccccc21)N/N=C/c1ccccn1 ?
Apaf1 activ: -44*; Rh110 interf act: 0; Apaf-1 act conf2: 10

What do the screens show for `O=C(NN=c1c(=O)c2ccccc2c1=O)c1ccccc1`?
Apaf1 activ: 96

Results for O=C(NC1(O)C(=O)c2ccccc2C1=O)c1c(Cl)cccc1Cl ?
Apaf1 activ: 96

What do the screens show for `Cn1c(=O)n(C)c2cc(/C=N/NC(=O)c3cc4cc(Br)ccc4o3)ccc21`?
Apaf1 activ: 43

What do the screens show for `COc1cc(OC)c2c(-c3cccc(-c4ccc(CO)cc4)c3)cc(=O)oc2c1`?
Apaf1 activ: 42

Results for O=C(CCN1CCN(C(c2ccccc2)c2ccccc2)CC1)N/N=C/c1ccc(O)cc1O ?
Apaf1 activ: -236*; Rh110 interf act: 8; Apaf-1 act conf2: 14

Results for O=C1CCCC/C1=C\Nc1ccc(Cl)cn1 ?
Apaf1 activ: -73*; Rh110 interf act: 9; Apaf-1 act conf2: 17

Results for CCCCCCCCCCCCN1[C@@H](CC(=O)O)c2cc(C(F)(F)F)ccc2S1(=O)=O ?
Apaf1 activ: 41

How did Cc1ccc2c(CN3CCCCC3C)cc(=O)oc2c1C (stereo not drawn) do in these assays?
Apaf1 activ: -50*; Rh110 interf act: 4; Apaf-1 act conf2: 9

How did C=CCC[C@@H](Cc1ccc(F)cc1)C(=O)OC[C@@H]1CCCN1C(=O)[C@@H](CC=C)CC(=O)N(CCO)Cc1ccccc1 do in these assays?
Apaf1 activ: 48

Results for CCC(=O)Nc1ccccc1C(=O)N1CCCC1 ?
Apaf1 activ: -44*; Rh110 interf act: -8; Apaf-1 act conf2: 5

What do the screens show for `O=C1NC2=C(CCc3ccccc32)C(c2ccccc2)N1` (stereo not drawn)?
Apaf1 activ: 91

What do the screens show for `COC(=O)C1=C(C)N(Cc2ccccc2)C(=NCc2ccccc2)N[C@H]1c1cccc(F)c1`?
Apaf1 activ: 41

What do the screens show for `O=C(O)c1cc(O)c2c(c1)[C@H]([C@H]1c3cc(C(=O)O)cc(O)c3C(=O)c3c(O[C@@H]4O[C@H](CO)[C@@H](O)[C@H](O)[C@H]4O)cccc31)c1cccc(OC3O[C@H](CO)[C@@H](O)[C@H](O)[C@H]3O)c1C2=O` (stereo partly drawn)?
Apaf1 activ: 89

Results for CCOC(=O)N1CCN(C2=C(NS(=O)(=O)c3ccc(C)cc3)C(=O)c3ccccc3C2=O)CC1 ?
Apaf1 activ: 86

How did O=C(NCc1ccco1)Nc1ccc2nsnc2c1 do in these assays?
Apaf1 activ: 59

What do the screens show for `Cc1ccc(OCCNC(=O)CCNS(=O)(=O)c2ccc(C)cc2)cc1`?
Apaf1 activ: -605*; Rh110 interf act: 16; Apaf-1 act conf2: 13

High-throughput results as filed in PubChem.
